# From ChEMBL document CHEMBL4312005, “Optimization of pyrrolizine-based Schiff bases with 4-thiazolidinone motif: Design, synthesis and investigation of cytotoxicity and anti-inflammatory potency” (Eur J Med Chem, 2020)
# Tests used:
# MCF7 [1] = assay: Antiproliferative activity against human MCF7 cells assessed as cell viability at 5 uM incubated for 48 hrs by MTT assay (reference value: 100 %); assay type: functional; details: MCF7, 48 h, read-out: Activity
# Method in brief: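 Preliminary single-dose screen by MTT assay. MCF-7 cells grown in DMEM/10% FBS were exposed to 5 μM compound for 48 h, and growth% was determined. Values are mean ± S.D., n = 6.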
# [2] = Selectivity index, ratio of IC50 for cytotoxicity against human MRC5 cells to IC50 for antiproliferative activity against human HT-29 cells; details: MRC5 cells versus HT-29 cells
# Rattus norvegicus [3] = assay: Antiinflammatory activity against albino rats assessed as inhibition of carrageenan-induced paw edema at 0.5 mmol, po measured after 2 hrs relative to control; assay type: functional
# Method in brief: (§1)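 Carrageenan rat paw edema (Winter method) in male and female adult albino rats (100-140 g). […] Swelling inhibition expressed as % of control at 2-4 h after carrageenan injection.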
# Rattus norvegicus [4] = assay: Antiinflammatory activity against albino rats assessed as inhibition of carrageenan-induced paw edema at 0.5 mmol, po measured after 4 hrs relative to control; assay type: functional; method in brief: as §1
# MCF7 [5] = assay: Cell cycle arrest in human MCF7 cells assessed as G2/M phase accumulation at 10 uM incubated for 24 hrs by propidium iodide based flow cytometry (reference value: 17.2 to 26.8 %); assay type: functional
# MCF7 [6] = assay: Induction of apoptosis in human MCF7 cells incubated for 24 hrs by annexin V FITC and propidium iodide staining based flow cytometry; assay type: functional, cell-based
Structure (SMILES),viability at 5 µM (MCF7 [1]),selectivity ratio [2],inhibition (INH) (Rattus norvegicus [3]),inhibition (INH) (Rattus norvegicus [4]),Activity (MCF7 [5]),Activity (MCF7 [6])
CC(C)C/C=N/c1c(C#N)c2n(c1C(=O)Nc1ccc(Br)cc1)CCC2,56%,39 to 258,18.13%,30.82%,15.1%,
CCC1SCC(=O)N1c1c(C#N)c2n(c1C(=O)Nc1ccccc1)CCC2 (configuration not stated),,,,,14.1%,Dose-dependent effect
